According to ChEMBL document CHEMBL4270630:

Tests used:
[1] = test system: Influenza A virus; assay: Antiviral activity against Influenza A virus A/Virginia/ATCC3/2009(H1N1pdm) infected in MDCK cells assessed as reduction in virus-induced cytopathic effect after 3 days by microscopic method; format: functional, organism-based, Influenza A virus (A/Virginia/03/2009(H1N1)); conditions: 72 h
Summary of the method: (§1)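 Semi-confluent MDCK cells were infected at an MOI of 0.0004 PFU/cell in Ultra-MDCK infection medium with 2 μg/mL TPCK-trypsin, together with compounds. After 3 days at 35 °C, CPE was scored by microscopy and confirmed by MTS formazan viability. EC50 is the concentration giving 50% inhibition of virus-induced CPE. Values are means of two to five independent tests.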

[2] = test system: Human coronavirus 229E; assay: Antiviral activity against Human coronavirus 229E infected in HEL299 cells assessed as reduction in virus induced cytopathic effect after 5 days by microscopic method; format: functional, organism-based; conditions: HEL 299, 120 h
Summary of the method: (§2)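 Confluent HEL 299 cells in medium with 2% FCS were exposed to HCoV-229E (100 CCID50/well) together with compounds and held for 5 days at 35 °C. EC50 (CPE reduction) and MCC (minimal morphology change) were determined by microscopy. SI is MCC/EC50.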

[3] = Cytotoxicity against HEL299 cells assessed as changes in cell morphology after 5 days by microscopic method; format: cell-based, HEL 299; conditions: human; summary of the method: as §2
[4] = test system: H3N2 subtype; assay: Antiviral activity against Influenza A virus A/HK/7/87(H3N2) infected in MDCK cells after 3 days by MTS assay; format: functional, organism-based; conditions: A/Hong Kong/7/1987(H3N2), 72 h; summary of the method: as §1
[5] = Cytotoxicity against MDCK cells assessed as alteration in cell morphology after 3 days by microscopic method; format: cell-based, Canis lupus familiaris; conditions: dog
Summary of the method: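 Mock-infected MDCK cells were treated with compounds in parallel with the antiviral assay, 3 days at 35 °C. MCC is the concentration causing minimal change in cell morphology by microscopy. CC50 is the 50% cytotoxic concentration by MTS formazan viability assay.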

[6] = test system: Influenza A virus; assay: Antiviral activity against Influenza A virus A/Virginia/ATCC3/2009(H1N1pdm) infected in MDCK cells after 3 days by MTS assay; format: functional, organism-based, Influenza A virus (A/Virginia/03/2009(H1N1)); conditions: 72 h; summary of the method: as §1
[7] = test system: Influenza A virus; assay: Antiviral activity against Influenza A virus A/PR/8/34(H1N1) infected in MDCK cells after 3 days by MTS assay; format: functional, organism-based, A/Puerto Rico/8/1934(H1N1); conditions: Influenza A virus, A/Puerto Rico/8/1934(H1N1), MDCK, 72 h; summary of the method: as §1
[8] = test system: Influenza A virus; assay: Antiviral activity against Influenza A virus A/PR/8/34(H1N1) infected in MDCK cells assessed as reduction in virus-induced cytopathic effect after 3 days by microscopic method; format: functional, organism-based, A/Puerto Rico/8/1934(H1N1); conditions: Influenza A virus, A/Puerto Rico/8/1934(H1N1), MDCK, 72 h; summary of the method: as §1
[9] = test system: MDCK; assay: Cytotoxicity against MDCK cells assessed as reduction in cell viability after 3 days by MTS assay; format: cell-based, Canis lupus familiaris; conditions: dog, mdck, 72 h
[10] = test system: Influenza B virus; assay: Antiviral activity against Influenza B virus B/Ned/537/05 infected in MDCK cells after 3 days by MTS assay; format: functional, organism-based; conditions: B/Ned/537/05, MDCK, 72 h
Summary of the method: (§3)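 Semi-confluent MDCK cells were infected at an MOI of 0.0004 PFU/cell in Ultra-MDCK infection medium with 2 μg/mL TPCK-trypsin, together with compounds. After 3 days at 35 °C, CPE was scored by microscopy and confirmed by MTS formazan viability. Values are means of two to five independent tests.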

[11] = test system: H3N2 subtype; assay: Antiviral activity against Influenza A virus A/HK/7/87(H3N2) infected in MDCK cells assessed as reduction in virus-induced cytopathic effect after 3 days by microscopic method; format: functional, organism-based; conditions: A/Hong Kong/7/1987(H3N2), 72 h; summary of the method: as §1
[12] = test system: Influenza B virus; assay: Antiviral activity against Influenza B virus B/Ned/537/05 infected in MDCK cells assessed as reduction in virus-induced cytopathic effect after 3 days by microscopic method; format: functional, organism-based; conditions: B/Ned/537/05, MDCK, 72 h; summary of the method: as §3
[13] = Cytotoxicity against human A549 cells assessed as changes in cell morphology after 3 days by microscopic method; format: cell-based
Summary of the method: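 Mock-infected A549 cells were incubated with compounds for 3 days. MCC is the concentration causing minimal change in cell morphology by microscopy.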

[14] = test system: Human coronavirus 229E; assay: Antiviral activity against Human coronavirus 229E infected in human A549 cells assessed as reduction in virus RNA level after 3 days by qRT-PCR method; format: functional; conditions: A549, 72 h
Summary of the method: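 Confluent A549 cells were infected with HCoV-229E in 2% FCS medium with compounds present. The inoculum was removed at 1 h and compounds were kept on at 35 °C. Supernatants were harvested at day 3, lysed at 75 °C for 10 min, and viral genome copies counted by one-step qRT-PCR.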

[15] = test system: Influenza B virus; assay: Antiviral activity against Influenza B virus B/HK/05/72 infected in MDCK cells after 3 days by MTS assay; format: functional, organism-based; conditions: B/Hong Kong/05/1972, MDCK, 72 h; summary of the method: as §1
[16] = test system: Influenza B virus; assay: Antiviral activity against Influenza B virus B/HK/05/72 infected in MDCK cells assessed as reduction in virus-induced cytopathic effect after 3 days by microscopic method; format: functional, organism-based; conditions: B/Hong Kong/05/1972, MDCK, 72 h; summary of the method: as §1

Row | Structure (SMILES) | EC50 [1] [µM] | EC50 [2] [µM] | MCC at 120 h [3] [µM] | EC50 [4] [µM] | MCC at 72 h [5] [µM] | EC50 [6] [µM] | EC50 [7] [µM] | EC50 [8] [µM] | CC50 [9] [µM] | EC50 [10] [µM] | EC50 [11] [µM] | EC50 [12] [µM] | MCC at 72 h [13] [µM] | EC90 [14] [µM] | EC99 [14] [µM] | EC50 [15] [µM] | EC50 [16] [µM]
1 | CC(=O)N[C@H]1[C@H](O[C@@H]2c3ccc(c(Cl)c3)Oc3cc4cc(c3O)Oc3ccc(cc3Cl)C[C@H]3NC(=O)[C@H](NS(=O)(=O)c5cccc6c(N(C)C)cccc56)c5ccc(O)c(c5)Oc5cc(O)cc(c5)[C@H](NC3=O)C(=O)N[C@H]4C(O)N[C@H]3C(=O)N[C@H]2C(=O)N[C@@H](C(=O)O)c2cc(O)cc(O)c2-c2cc3ccc2O)O[C@H](CO)[C@@H](O)[C@@H]1O (some centres undefined) | 6.3 | > 100 | ≥ 4 | 2.3 | 20 | 5.9 | 7 | 4.9 | 52 | 5.3 | 8.3 | 6.7 |  |  |  |  | 
2 | CCCCOCc1cn(CCOCCOCCOCCOCc2cn([C@H]3C(=O)N[C@@H]4Cc5ccc(c(Cl)c5)Oc5cc6cc(c5O)Oc5ccc(cc5Cl)[C@@H](O[C@@H]5O[C@H](CO)[C@@H](O)[C@H](O)[C@H]5NC(C)=O)[C@H]5NC(=O)[C@H](NC(O)[C@@H]6NC(=O)[C@@H](NC4=O)c4cc(O)cc(c4)Oc4cc3ccc4O)c3ccc(O)c(c3)-c3c(O)cc(O)cc3[C@H](C(=O)O)NC5=O)nn2)nn1 (some centres undefined) | > 100 | ≥ 100 | ≥ 100 | 31 | 100 | 47 | 51 | > 100 | > 100 | 28 | > 100 | > 100 |  |  |  |  | 
3 | O=C(N/C(=C\c1ccccc1)C(=O)N1CCC(O)(c2ccc(Br)cc2)CC1)c1ccccc1 |  |  |  |  |  |  |  |  |  |  |  |  | ≥ 50 | 11 | 15 |  | 
4 | CC(=O)Nc1ccc(S(=O)(=O)N[C@H]2C(=O)N[C@@H]3Cc4ccc(c(Cl)c4)Oc4cc5cc(c4O)Oc4ccc(cc4Cl)[C@@H](O[C@@H]4O[C@H](CO)[C@@H](O)[C@H](O)[C@H]4NC(C)=O)[C@H]4NC(=O)[C@H](NC(O)[C@@H]5NC(=O)[C@@H](NC3=O)c3cc(O)cc(c3)Oc3cc2ccc3O)c2ccc(O)c(c2)-c2c(O)cc(O)cc2[C@H](C(=O)O)NC4=O)cc1 (some centres undefined) | > 100 | > 100 | ≥ 20 | > 100 | 100 | > 100 | > 100 | > 100 | 60 | 47 | > 100 | > 100 |  |  |  |  | 
5 | CCCSC1=C(SCCC)C(=O)N(CCOCCOCCOCCOCc2cn(C3C(=O)N[C@@H]4Cc5ccc(c(Cl)c5)Oc5cc6cc(c5O)Oc5ccc(cc5Cl)[C@@H](O[C@@H]5O[C@H](CO)[C@@H](O)[C@H](O)[C@H]5NC(C)=O)[C@H]5NC(=O)[C@H](NC(O)[C@@H]6NC(=O)[C@@H](NC4=O)c4cc(O)cc(c4)Oc4cc3ccc4O)c3ccc(O)c(c3)-c3c(O)cc(O)cc3[C@H](C(=O)O)NC5=O)nn2)C1=O (some centres undefined) | > 100 |  |  | ≤ 7.8 | 20 | 7.8 | > 100 | > 100 | 38 |  | 6.2 |  |  |  |  | > 100 | > 100
